Screens deposited in PubChem by several laboratories.
Hits are enriched below; roughly 2.1% of the tested compounds scored in any of these assays.
thrombin 1536 = human alpha-thrombin inhibitors, primary screen, counter-screen for coagulation protease inhibitor project, biochemical, 1536-well, fluorogenic AMC substrate | Prothrombin (Homo sapiens), P00734 | Boc-VPR-AMC fluorogenic substrate cleavage | inhibition, % at 5 µM | 220,000 compounds, 0.26% hits;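 active = inhibition at or above 40%; inactive = inhibition below 40%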;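 note: 0% = enzyme with no compound and 100% = wells without enzyme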
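Material: human alpha-thrombin protein; Also added: Boc-VPR-AMC substrate, 15 µM final; Timing: enzyme reaction carried out at room temperature; Signal: fluorescence, ex 355 nm, em 460 nm; Measure: % inhibition of thrombin; Controls: enzyme without compound as high, wells lacking enzyme as low.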
EP2 mod = EP2 receptor modulators, cAMP readout, primary screen, cell-based, HTRF cAMP, PGE2 stimulation; EP2-expressing cells, cAMP HTRF FRET, PGE2 co-stimulation; 260,000 compounds, 0.83% hits; induction, % at 25 µM;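 active = compounds whose cAMP rise, as percent of the full-agonist control response, exceeds 60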;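 note: rat C6 glioma line stably carrying human EP2 under a CMV promoter; the protocol text gives 20 µM as final concentration; 100% = response of wells given 1 µM PGE2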
FXIa inh 1536 = human FXIa protease inhibitors, primary screen, biochemical, 1536-well; Coagulation factor XI (Homo sapiens), P03951; purified FXIa, Boc-Glu-Ala-Arg-AMC fluorogenic substrate; inhibition, % at 5 µM; 220,000 compounds, 0.14% hits; AID 798, 2007;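 active = inhibition of at least 40%; inactive = inhibition below 40%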;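 note: fluorescence of freed AMC excited at 355 nm; 0% = enzyme without compound and 100% = no enzyme blank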
FXIIa inh = human FXIIa protease inhibitors, primary screen, biochemical, 1536-well | Coagulation factor XII (Homo sapiens), P00748 | inhibition, % at 5 µM | purified FXIIa, Boc-QGR-AMC fluorogenic substrate, 2 h | 220,000 compounds, 0.3% hits; in the data active = inhibition above about 40%;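 note: 0% = enzyme with no compound and 100% = blank without enzyme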
Target sequence (P00748 20-372 limits assumed): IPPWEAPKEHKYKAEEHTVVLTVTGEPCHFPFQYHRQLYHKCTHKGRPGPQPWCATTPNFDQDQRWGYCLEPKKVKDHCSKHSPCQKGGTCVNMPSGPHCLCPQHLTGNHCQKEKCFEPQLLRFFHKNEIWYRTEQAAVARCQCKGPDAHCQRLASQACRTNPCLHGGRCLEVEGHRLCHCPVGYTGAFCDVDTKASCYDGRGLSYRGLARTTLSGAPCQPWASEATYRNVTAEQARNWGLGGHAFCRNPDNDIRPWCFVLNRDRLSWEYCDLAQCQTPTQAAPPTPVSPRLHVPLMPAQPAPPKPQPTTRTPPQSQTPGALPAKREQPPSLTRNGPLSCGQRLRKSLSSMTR
Target sequence (P00748 373-615 limits assumed): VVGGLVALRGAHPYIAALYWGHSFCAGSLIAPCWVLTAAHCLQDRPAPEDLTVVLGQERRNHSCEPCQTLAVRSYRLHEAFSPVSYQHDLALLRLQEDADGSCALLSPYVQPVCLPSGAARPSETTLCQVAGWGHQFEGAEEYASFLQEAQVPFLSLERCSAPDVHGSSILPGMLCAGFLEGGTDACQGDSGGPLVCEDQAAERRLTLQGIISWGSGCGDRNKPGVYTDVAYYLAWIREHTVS
KLK5 inh = human KLK5 protease inhibitors, primary screen, biochemical, 1536-well; 210,000 compounds, 0.59% hits; inhibition, % at 5 µM; AID 873, 2007; recombinant hK5, fluorogenic AMC substrate cleavage;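 active = inhibition of 40% or more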;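 note: 0% = enzyme controls without compound and 100% = no-enzyme blanks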
EP2 antag = human EP2 receptor antagonists, primary screen, TR-FRET cAMP, C6 glioma cells; inhibition, % at 25 µM; C6 glioma cells expressing human EP2; cells stimulated with saturating PGE2; 260,000 compounds, 0.52% hits;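 active = percent inhibition above 40 after rounding to a whole number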;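 note: rat C6 glioma host cells with rolipram phosphodiesterase inhibitor present; the protocol text gives 20 µM as final concentration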
* hit, by the source's call; x = no result given; ! = not confirmed by another sample.

SMILES | thrombin 1536 | EP2 mod | FXIa inh 1536 | FXIIa inh | KLK5 inh | EP2 antag
O=C(Nc1nnc(-c2ccccc2)s1)c1cc(S(=O)(=O)N2CCOCC2)c(Cl)cc1Cl | 4 | -16 | 25 | 41* | 5 | 13
CC1(C)[C@@H]2CC[C@@]1(CS(=O)(=O)Nc1ccccc1)C(=O)C2 | x | 24 | x | x | x | 51*
O=C(Nc1ccc(N2CCOCC2)cc1)C1CCCN(S(=O)(=O)c2ccccc2)C1 (stereo unspecified) | -2 | -3 | -10 | 5 | -9 | 15
CCOC(=O)c1c(NC(=O)CC2SC(N)=NC2=O)sc2c1CCC(C)C2 (stereo unspecified) | 2 | 68*! | 4 | 8 | -20 | 12
Cc1cc(N/N=C/c2ccccc2O)nc(-c2ccccc2O)n1 | -6 | -57 | 9 | 5 | -17 | 60*
O=C(Oc1ccc(=O)n(-c2ccccc2)n1)c1cccc(Cl)c1 | 5 | 32 | 68* | 18 | -9 | 8
O=C1c2cccc(O)c2C(=O)c2c(O[C@@H]3O[C@H](CO)[C@@H](O)[C@H](O)[C@H]3O)cccc21 | x | -17 | x | x | x | 52*
CC[C@@H](Cn1ncc2ccccc2c1=O)NC(=O)C1(c2cccc(F)c2)CCCC1 | x | 12 | x | x | x | 4
CC(=O)O[C@H]1CC[C@@]2(C)C(=CC[C@H]3[C@H]2CC[C@]2(C)[C@@H]4[C@@H](C)[C@]5(CC[C@H](C)CN5)O[C@@H]4C[C@@H]32)C1 | x | 11 | x | x | x | 45*
O=C(O)/C=C/c1cn(-c2ccccc2)nc1-c1cc2ccccc2oc1=O | 2 | -4 | 6 | 6 | -7 | 1
CCOc1ccccc1NC(=O)CSc1nnc2cc(C)c3cc(C)cc(C)c3n12 | x | 11 | x | x | x | 19
CC(NC(=O)Cc1ccccc1)C(c1ccccc1)N1CCOCC1 (stereo unspecified) | x | -21 | 6 | 11 | 4 | 4
O=C1C=CC(=O)N1CCNc1ncc(C(F)(F)F)cc1Cl | -2 | -50 | 7 | 7 | -6 | 101*
Cc1ccc(S(=O)(=O)NC2(C(F)(F)F)NC(=O)N(C)C2=O)cc1 (stereo unspecified) | 14 | 1 | 7 | 22 | 67* | -2
CC1=CC2=C(OC1N(C)C)c1cccc3cccc(c13)C2=O (stereo unspecified) | 27 | 16 | 9 | 24 | 50* | 12
CC(C)NCC(O)COCc1ccc(Cl)cc1 (stereo unspecified) | -4 | -6 | -13 | -14 | 7 | 5
CNC(=O)COC(=O)c1ccc(Cl)c(S(=O)(=O)N2CCCC2)c1 | x | -9 | 4 | 4 | -2 | 0
O=C1/C(=C/c2cccc3ccccc23)CCCc2ccccc21 | 2 | 61* | 6 | 14 | 13 | x
COc1ccc(OC)c(Nc2nc(NCCC(C)C)nc(N)c2[N+](=O)[O-])c1 | -6 | 63* | -2 | 7 | 2 | 8
CCCN1CCc2c(sc3c2c(=O)n(-c2ccccc2)c2n[nH]c(=S)n32)C1 | x | 3 | x | x | x | 11
CCOC(=O)Cc1csc(NC(=O)c2sc3nc4ccc(CC)cc4cc3c2N)n1 | 24 | -51 | 43* | 21 | 91* | 12
CCN1c2ncccc2C(=O)NC12CCN(C(=O)c1cnn(C)c1C)CC2 | x | 1 | x | x | x | x
CC1CCc2c(C(=O)Nc3ccccc3F)csc2C1 (stereo unspecified) | x | -47 | x | x | x | 9
Nc1cc(N)nc(SCc2c(Cl)cccc2Cl)n1 | x | -37 | x | x | x | 7
Cn1c(SCC(=O)c2ccccc2)nnc1-c1cccc(N)c1 | 6 | -17 | 15 | 106* | 60* | 7
SMILES | thrombin 1536 | EP2 mod | FXIa inh 1536 | FXIIa inh | KLK5 inh | EP2 antag
COc1ccc(OC)c(NC(=O)C2=C(C)NC(=O)NC2c2cc(OC)ccc2OC)c1 (stereo unspecified) | x | 5 | x | x | x | 7
N#CCCn1c2ccccc2c2nc3ccccc3nc21 | -2 | -12 | 1 | 6 | -6 | 19
CC1=CCC2C(=O)N(Cc3ccccc3)C(=O)C2C1 (stereo unspecified) | -2 | 9 | -3 | 0 | -18 | 11
O=P(CCO)(c1ccccc1)c1ccccc1 | -8 | 31 | -4 | x | -4 | 9
Cc1cc(C(F)(F)F)n(-c2nc(C(=O)Nc3cccnc3)cs2)n1 | 0 | 10 | -10 | -9 | -30 | 6
O=C(Nc1nnc(-c2ccccc2)s1)c1ccc(Cl)c(S(=O)(=O)N2CCOCC2)c1 | 1 | 4 | 3 | 16 | 8 | 16
COc1ccc2cc1Oc1ccc(cc1)C[C@H]1c3c(cc(OC)c4c3Oc3cc5c(cc3O4)CCN[C@H]5C2)CCN1C | x | -1 | x | x | x | 47*
CC1(C)CCC2=C(O1)c1ccccc1C(=O)C2=O | x | -31 | x | x | x | 41*
CCCCc1nnc(NC(=O)COc2ccc3c(C)cc(=O)oc3c2)s1 | 14 | 9 | 14 | 34 | 112* | 20
O=C(CSc1nc2[nH]ncc2c(=O)[nH]1)N1CCCC1 | -15 | 8 | 4 | 8 | -5 | 7
N#CC1=C(N)C(C#N)(C#N)[C@H](c2ccoc2)[C@H]2CN(Cc3ccccc3)CC=C12 | 20 | -7 | 7 | 29 | 112* | 14
COCCn1c(SCC(=O)Nc2ccccc2)nc2sc(C)c(C)c2c1=O | x | -62 | x | x | x | 7
CC(C)c1ccc2c(c1)CCC1C(C)(CN)CCCC21C (stereo unspecified) | 2 | 0 | -1 | 6 | -1 | 11
COC(=O)[C@H]1CN(C(=O)c2cccc(-n3cnnn3)c2)C[C@@H]1c1ccc(F)cc1 | x | -55 | x | x | x | 7
CC(C)NC[C@@H](O)c1ccc(O)c2ncccc12 | x | 17 | x | x | x | 11
O=C(CCS(=O)(=O)c1cccc2nsnc12)NC1CCCCCC1 | 14 | 16 | 11 | 8 | 41* | 12
CC(C)C(=O)c1ccc(O)c(O)c1 | -6 | 11 | 1 | 3 | -3 | 6
O=C(COc1ccc([N+](=O)[O-])cc1)NN=C1CCCC1 | 29 | 2 | 5 | -6 | 55* | 6
C=CCn1ncc(CN2CCC(NC(C)=O)(c3ccccc3F)CC2)c1C | x | -5 | x | x | x | 7
CCOc1ccc(N(C(=O)c2ccco2)C(C(=O)NC2CCCC2)c2ccccc2)cc1 (stereo unspecified) | x | 61* | x | x | x | 6
